Experimental data from ChEMBL document CHEMBL1811823, “Quinazolinone linked pyrrolo[2,1-c][1,4]benzodiazepine (PBD) conjugates: Design, synthesis and biological evaluation as potential anticancer agents” (2010).
Calls of active or inactive are those of the source. The rule behind the calls is not given here.

Tests used:
[1] = Growth inhibition of human DWD cells after 48 hrs by SRB assay; format: functional
How it was run: (§1)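 Cells grown in RPMI 1640 with 10% FBS and 2 mM L-glutamine, plated at densities set by doubling time, pre-incubated 24 h at 37 °C/5% CO2. Drug tested at 0.1, 1, 10 and 100 µM in triplicate wells for 48 h continuous exposure. Cells fixed with cold TCA (final 10%) 60 min at 4 °C, stained with 0.4% SRB, dye eluted in 10 mM Tris. Absorbance read at 540 nm (690 nm reference); percent growth calculated relative to control wells.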

[2] = Growth inhibition of human Gurav cells after 48 hrs by SRB assay; format: functional; how it was run: as §1
[3] = system: SiHa; assay: Growth inhibition of human SiHa cells after 48 hrs by SRB assay; format: functional
How it was run: (§2)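 SRB assay with 48 h continuous exposure. Cells were grown in RPMI 1640 with 10% FBS and 2 mM L-glutamine and preincubated 24 h at 37 °C, 5% CO2. Compounds were tested at four concentrations (0.1, 1, 10, 100) in triplicate wells. Cells were fixed with cold TCA (10% final) for 60 min at 4 °C, stained 20 min with 0.4% SRB in 1% acetic acid, and the dye eluted with 10 mM Tris. A540 was read against a 690 nm reference. Percent growth is relative to control wells on each plate.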

[4] = system: COLO 205; assay: Growth inhibition of human COLO205 cells after 48 hrs by SRB assay; format: functional; settings: COLO 205, 48 h; how it was run: as §1
[5] = system: HOP-62; assay: Growth inhibition of human HOP62 cells after 48 hrs by SRB assay; format: functional; settings: HOP-62, 48 h; how it was run: as §1
[6] = system: MCF7; assay: Growth inhibition of human MCF7 cells after 48 hrs by SRB assay; format: functional; settings: MCF7, 48 h; how it was run: as §1
[7] = system: A2780; assay: Growth inhibition of human A2780 cells after 48 hrs by SRB assay; format: functional; settings: A2780, 48 h; how it was run: as §1
[8] = system: KB; assay: Growth inhibition of human KB cells after 48 hrs by SRB assay; format: functional; how it was run: as §1
[9] = system: A549; assay: Growth inhibition of human A549 cells after 48 hrs by SRB assay; format: functional; settings: A549, 48 h; how it was run: as §1
[10] = system: ZR-75-1; assay: Growth inhibition of human ZR-75-1 cells after 48 hrs by SRB assay; format: functional; settings: ZR-75-1, 48 h; how it was run: as §2
[11] = system: Nucleic Acid; assay: Binding affinity to calf thymus DNA assessed as change in melting temperature at 20 uM at pH 7 incubated for 18 hrs at 37 degC by thermal denaturation assay; format: nucleic-acid assay; settings: Bos taurus
How it was run: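 CT-DNA (100 µM in phosphate) with 20 µM ligand, 1:5 [PBD]/[DNA], in 10 mM sodium phosphate/1 mM Na2EDTA buffer pH 7.00. Ligand added from methanol solution; incubated at 37 °C for 0 or 18 h. A260 monitored while heating 1 °C/min over 40–90 °C. Tm taken from d(A260)/dT maxima; ΔTm = Tm(DNA+PBD) − Tm(DNA alone). Values are means of at least three determinations, corrected for methanol cosolvent.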

[12] = system: PC-3; assay: Growth inhibition of human PC3 cells after 48 hrs by SRB assay; format: functional; settings: PC-3, 48 h; how it was run: as §1
[13] = system: A-375; assay: Increase in p27 protein expression in human A375 cells at 4 uM after 24 hrs by Western blot; format: functional, cell-based
How it was run: (§3)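 A375 cells (DMEM, 10% FCS, 37 °C, 5% CO2) were treated at 4 µM for 24 h. Lysates were loaded at 30 µg protein/lane on 12% SDS-PAGE and transferred to PVDF. Membranes were blocked 2 h in TBST, incubated with primary antibody overnight at 4 °C (p53 1:100, p27 1:500, NF-κB p65 1:500), then HRP secondary 1 h, with chemiluminescent detection. β-actin was the loading control; untreated and DMSO controls were run.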

[14] = system: A-375; assay: Increase in active caspase-3 protein level in human A375 cells at 4 uM after 24 hrs by Western blot; format: functional, cell-based
How it was run: (§4)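 A375 cells were exposed 24 h at 4 µM. Lysates (30 µg/lane) were run on 12% SDS-PAGE and transferred to PVDF, then probed overnight at 4 °C with anti-cleaved caspase-3 (1:200, detects 21 kDa) or anti-PARP (1:2000, detects 113 and 85 kDa). HRP secondary and chemiluminescence were used. β-tubulin was the loading control; untreated and DMSO controls were included.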

[15] = system: A-375; assay: Decrease in Bcl-2 mRNA expression in human A375 cells at 4 uM after 24 hrs by RT-PCR
[16] = system: A-375; assay: Increase in cytochrome C release in human A375 cells at 4 uM after 24 hrs by Western blot; format: functional, cell-based
How it was run: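 Western blot of A375 cell lysates after 24 h exposure at 4 µM, with 30 µg protein/lane on 12% SDS-PAGE and transfer to PVDF. Probed overnight at 4 °C with anti-cytochrome c (1:500), then HRP secondary and chemiluminescence. β-actin was the loading control; untreated and DMSO-only cells served as controls.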

[17] = system: A-375; assay: Induction of apoptosis in human A375 cells assessed as sub-G1 phase accumulation at 4 uM after 24 hrs by propidium iodide staining based flow cytometry; format: functional
How it was run: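 A375 cells (5×10^5 per 60 mm dish) were grown 24 h, then treated 24 h at 0–4 µM. Cells were harvested with trypsin-EDTA, fixed in ice-cold 70% ethanol for 30 min at 4 °C, treated with RNase A (1 mg/ml) for 30 min at 37 °C, and stained with propidium iodide. Cell-cycle distribution, including the sub-G1 fraction, was measured by flow cytometry. DMSO-exposed cells were the control.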

[18] = system: A-375; assay: Cytotoxicity against human A375 cells assessed as cell viability after 24 hrs by MTT assay; format: functional
How it was run: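 A375 cells seeded at 10,000/well, incubated overnight, then treated for 24 h. MTT added at 10% of culture volume for 2 h at 37 °C. Formazan dissolved in 20% SDS/50% DMF overnight at 37 °C; absorbance read at 570 nm against a medium blank. Viability expressed as percent of untreated cells.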

[19] = system: A-375; assay: Cell cycle arrest in human A375 cells assessed as decrease in G2/M phase at 4 uM after 24 hrs by propidium iodide staining based flow cytometry; format: functional; design: scale not given: the % may be the effect or the level left
How it was run: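 A375 melanoma cells (DMEM, 10% FCS, 37 °C, 5% CO2) seeded at 5×10^5 per dish and grown 24 h, then exposed to 0–4 µM for 24 h. Harvested with trypsin-EDTA, fixed in ice-cold 70% ethanol, RNase A treated (1 mg/ml, 37 °C, 30 min), stained with propidium iodide and analysed by flow cytometry for phase distribution.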

[20] = system: A-375; assay: Inhibition of NF-kappaB signaling in human A375 cells at 4 uM after 24 hrs by Western blot; format: cell-based; how it was run: as §3
[21] = system: A-375; assay: Increase in p53 protein expression in human A375 cells at 4 uM after 24 hrs by Western blot; format: functional, cell-based; how it was run: as §3
[22] = system: A-375; assay: Increase in active PARP cleavage product (85kDa) level in human A375 cells at 4 uM after 24 hrs by Western blot; format: functional, cell-based; how it was run: as §4

| SMILES | GI50 [4] | GI50 [6] | GI50 [7] | GI50 [8] | GI50 [9] | ΔTm [11] | GI50 [12] | GI50 [1] | GI50 [2] | GI50 [3] | GI50 [5] | GI50 [10] | further results |
| --- | --- | --- | --- | --- | --- | --- | --- | --- | --- | --- | --- | --- | --- |
| COc1cccc2c1C(=O)c1c(O)c3c(c(O)c1C2=O)C[C@@](O)(C(=O)CO)C[C@@H]3O[C@H]1C[C@H](N)[C@H](O)[C@H](C)O1 [DOXORUBICIN] | 140 nM | 170 nM | 160 nM | 170 nM | – | – | – | 100 nM | 170 nM | 170 nM | 140 nM | – | – |
| COc1cc2c(cc1OCCCCOc1ccc(-n3c(C)nc4ccccc4c3=O)cc1)N=C[C@@H]1CCCN1C2=O | 1810 nM | 2300 nM | 1650 nM | 1980 nM | 1930 nM | 2.1 °C | 170 nM | 1600 nM | 1950 nM | 1900 nM | 1950 nM | 170 nM | – |
| COc1cc2c(cc1OCCCOc1ccc(-n3c(C)nc4ccccc4c3=O)cc1)N=C[C@@H]1CCCN1C2=O | 140 nM | 1830 nM | 100 nM | 150 nM | 1480 nM | 2 °C | 130 nM | 110 nM | 130 nM | 160 nM | 160 nM | 150 nM | – |
| COc1cc2c(cc1OCCCCCOc1ccc3nc(C)n(-c4ccc(I)cc4C)c(=O)c3c1)N=C[C@@H]1CCCN1C2=O | 160 nM | 110 nM | 140 nM | 150 nM | 160 nM | 2.1 °C | 160 nM | 130 nM | 160 nM | 170 nM | 160 nM | 160 nM | – |
| COc1cc2c(cc1O)N=C[C@@H]1CCCN1C2=O | 110 nM | 170 nM | 140 nM | 170 nM | 160 nM | 0.7 °C | 200 nM | – | 160 nM | 170 nM | 150 nM | – | – |

More lines, main results first:

| GI50 [4] | GI50 [6] | GI50 [7] | GI50 [8] | GI50 [9] | ΔTm [11] | GI50 [12] | SMILES | GI50 [1] | GI50 [2] | GI50 [3] | GI50 [5] | GI50 [10] | further results |
| --- | --- | --- | --- | --- | --- | --- | --- | --- | --- | --- | --- | --- | --- |
| 170 nM | 120 nM | 150 nM | 150 nM | 170 nM | 2 °C | 170 nM | COc1cc2c(cc1OCCCCOc1ccc3nc(C)n(-c4ccc(I)cc4C)c(=O)c3c1)N=C[C@@H]1CCCN1C2=O | 150 nM | 170 nM | 180 nM | 170 nM | 160 nM | – |
| 2120 nM | 2030 nM | 140 nM | 1780 nM | 1880 nM | 2 °C | 160 nM | COc1cc2c(cc1OCCCOc1ccc(-n3c(/C=C/c4ccccc4)nc4ccccc4c3=O)cc1)N=C[C@@H]1CCCN1C2=O | 140 nM | 1850 nM | 2000 nM | 2150 nM | 160 nM | – |
| 150 nM | 150 nM | 140 nM | 150 nM | 130 nM | 2.2 °C | 170 nM | COc1cc2c(cc1OCCCCCOc1ccc3nc(C)n(-c4ccc(F)cc4)c(=O)c3c1)N=C[C@@H]1CCCN1C2=O | 150 nM | 130 nM | 190 nM | 180 nM | 160 nM | – |
| 2230 nM | – | 160 nM | 2070 nM | 2390 nM | 2.3 °C | 1910 nM | COc1cc2c(cc1OCCCCOc1ccc(-n3c(/C=C/c4ccccc4)nc4ccccc4c3=O)cc1)N=C[C@@H]1CCCN1C2=O | 160 nM | 1930 nM | 2190 nM | 2330 nM | 160 nM | – |
| 140 nM | < 100 nM | 140 nM | 160 nM | 140 nM | 2.2 °C | 170 nM | COc1ccc(-n2c(C)nc3ccc(OCCCCCOc4cc5c(cc4OC)C(=O)N4CCC[C@H]4C=N5)cc3c2=O)cc1 | 130 nM | < 100 nM | 180 nM | 180 nM | 150 nM | – |
| 130 nM | < 100 nM | 110 nM | 150 nM | 130 nM | 2.3 °C | 170 nM | COc1cc2c(cc1OCCCCCOc1ccc3nc(C)n(-c4ccc(F)c(Cl)c4)c(=O)c3c1)N=C[C@@H]1CCCN1C2=O | 130 nM | < 100 nM | 170 nM | 140 nM | 150 nM | Activity [13]: Active; Activity [14]: Active; Decrease in Bcl-2 mRNA expression [15]: Active; Activity [16]: Active; Activity [17]: 24.1%; Activity [18]: 58.72%; Activity [19]: 11.92%; inhibition [20]: Active; Activity [21]: Active; Activity [22]: Active |
| 2000 nM | 2500 nM | 150 nM | 2150 nM | 26200 nM | 2 °C | 1830 nM | COc1cc2c(cc1OCCCCCOc1ccc(-n3c(/C=C/c4ccccc4)nc4ccccc4c3=O)cc1)N=C[C@@H]1CCCN1C2=O | 170 nM | 1820 nM | 2080 nM | 2310 nM | 150 nM | – |
| 170 nM | 140 nM | 150 nM | 160 nM | 180 nM | 2.3 °C | 180 nM | COc1cc2c(cc1OCCCCOc1ccc3nc(C)n(-c4ccc(Cl)cc4Cl)c(=O)c3c1)N=C[C@@H]1CCCN1C2=O | 150 nM | 170 nM | 180 nM | 180 nM | 170 nM | – |
